Measured values as given in ChEMBL document CHEMBL4007461, “Synthesis, Antiviral Potency, in Vitro ADMET, and X-ray Structure of Potent CD4 Mimics as Entry Inhibitors That Target the Phe43 Cavity of HIV-1 gp120” (J Med Chem, 2017).
pIC50: −log10 of the molar value.

Key:
[1] = (§1) Cytotoxicity against human TZM-bl cells incubated for 3 days by XTT assay; format: cell-based; details: TZM-bl cells
Summary of the method: (§2)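 TZM-bl cells, 1 x 10^4/well, cultured overnight at 37 °C. Compounds added at graded concentrations for three days.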

[2] = tested on: Human immunodeficiency virus 1; assay: Antiviral activity against X4 tropic HIV1 HXB2 infected in human TZM-bl cells pretreated with virus for 30 mins followed by 3 days incubation with cells by luciferase reporter gene based single cycle infection assay; format: functional, cell-based
Summary of the method: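 TZM-bl cells (1 x 10^4/well) were cultured overnight at 37 °C. HXB2-Env pseudovirus was preincubated 30 min with graded compound concentrations, then added to the cells for 3 days. Cells were washed and lysed, and luciferase was read. IC50 came from percent inhibition.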

[3] = tested on: Human immunodeficiency virus 1; assay: Antiviral activity against HIV1 3B infected in human MT2 cells assessed as inhibition of p24 antigen production pretreated with virus for 30 mins followed by 4 days incubation with cells by sandwich ELISA based multicycle infection assay; format: functional, cell-based
Summary of the method: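 MT-2 cells were infected with HIV-1 IIIB at 100 TCID50 and preincubated 30 min with graded compound concentrations. Medium was replaced next day. Supernatants were collected 4 days post-infection, lysed with equal volume 5% Triton X-100, and p24 was measured by sandwich ELISA. IC50 came from percent inhibition of p24.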

[4] = (§3) Cytotoxicity against human MT2 cells incubated for 4 days by XTT assay; format: cell-based; details: MT2 cells
Summary of the method: (§4)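 Run alongside the MT-2 multicycle infection assay. Compound at graded concentrations mixed with an equal volume of MT-2 cells (10^5 cells/ml). Medium replaced next day and culture continued four days.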

[5] = tested on: TZM; assay: as §1; format: cell-based; details: tzm, 72 h; summary of the method: as §2
[6] = tested on: MT2; assay: as §3; format: cell-based; details: mt2, 96 h, 96 h; summary of the method: as §4
[7] = Human immunodeficiency virus 1, HXB2, TZM-bl
[8] = Human immunodeficiency virus 1, 3B, MT2

SMILES	CC50 at 72 h [1]	pIC50 [2, 7]	pIC50 [3, 8]	CC50 at 96 h [4]	CC50 [5]	pIC50 [2]	CC50 [6]	pIC50 [3]
CNCC(NC(=O)c1ccc(-c2cc(F)c(Cl)c(F)c2)[nH]1)c1ncc(CO)s1 (stereo in doubt; 88A)	10.4 µM	6.44	6.44	14 µM				
CNCC(NC(=O)c1ccc(-c2ccc(Cl)c(F)c2)[nH]1)c1ncc(CO)s1 (stereo in doubt; 86A)	17.4 µM	5.85	5.41	18.4 µM				
Cc1ccc(-c2ccc(C(=O)NC(CN(C)C)c3nc(C)c(CO)s3)[nH]2)cc1F (stereo not drawn)	> 40 µM	< 4.40	< 4.70	> 40 µM				
COc1cc(C(=O)NC(CN)c2nc(C)c(CO)s2)[nH]c1-c1ccc(Cl)cc1 (stereo in doubt; 29B)					16.4 µM	4.77	15.7 µM	
NCC(NC(=O)c1ccc(-c2ccc(Cl)cc2)[nH]1)c1ncc(CO)s1 (stereo in doubt; 81B)					37.1 µM	6.12	34.5 µM	5.74
NCC(NC(=O)c1ccc(-c2ccc(Cl)cc2)[nH]1)c1ncc(CO)s1 (stereo in doubt; 81A)	38 µM	5.89	5.85	35.6 µM				
CNCC(NC(=O)c1ccc(-c2ccc(Cl)c(F)c2)[nH]1)c1ncc(CO)s1 (stereo in doubt; 86B)					17.3 µM	6.02	18.3 µM	5.40
Cc1cc(-c2ccc(Cl)cc2)[nH]c1C(=O)NC(CN)c1nc(C)c(CO)s1 (stereo in doubt; 27B)					27.2 µM	5.66	24.9 µM	5.39
COc1cc(C(=O)NC(CN)c2nc(C)c(CO)s2)[nH]c1-c1ccc(Cl)cc1 (stereo in doubt; 29A)	25.4 µM	4.65	< 4.62	25 µM				
Cc1nc(C(CN)NC(=O)c2ccc(-c3ccc(F)c(F)c3)[nH]2)sc1CO (stereo in doubt; 25B)					58.6 µM		64.6 µM	5.32
CNCC(NC(=O)c1ccc(-c2ccc(C)c(F)c2)[nH]1)c1nc(C)c(CO)s1 (stereo in doubt; 43B)					34.2 µM	5.80	30.6 µM	6.02
CNCCC(NC(=O)c1ccc(-c2ccc(F)c(C)c2)[nH]1)c1nc(C)c(CO)s1 (stereo in doubt; 66A)	38.9 µM	5.39	5.39	25.9 µM				
CNCC(NC(=O)c1ccc(-c2cc(F)c(Cl)c(F)c2)[nH]1)c1ncc(CO)s1 (stereo in doubt; 88B)					13.9 µM	6.38	11.9 µM	
CNCCC(NC(=O)c1ccc(-c2ccc(F)c(Cl)c2)[nH]1)c1nc(C)c(CO)s1 (stereo in doubt; 65A)	22 µM		5.41	22.6 µM		5.82		
Cc1nc(C(CCN(C)C)NC(=O)c2ccc(-c3ccc(F)c(Cl)c3)[nH]2)sc1CO (stereo in doubt; 68A)	21.3 µM	5.82	5.43	19.1 µM				
Cc1nc(C(CCN(C)C)NC(=O)c2ccc(-c3cccc(Cl)c3)[nH]2)sc1CO (stereo in doubt; 67A)	29.4 µM	4.98	4.86	26 µM				
CNCC(NC(=O)c1ccc(-c2ccc(C)c(F)c2)[nH]1)c1ncc(CO)s1 (stereo in doubt; 87B)					27.4 µM	6.00	28.3 µM	6.00
Cc1nc(C(CN)NC(=O)c2ncc(-c3ccc(Cl)cc3)[nH]2)sc1CO (stereo in doubt; 30B)						4.46		
Cc1cc(-c2ccc(Cl)cc2)[nH]c1C(=O)NC(CN)c1nc(C)c(CO)s1 (stereo in doubt; 27A)	26.4 µM	5.96	5.41	20.2 µM				
Cc1nc(C(CCN)NC(=O)c2ccc(-c3ccc(F)c(Cl)c3)[nH]2)sc1CO (stereo in doubt; 62A)	25.5 µM	5.18	5.11	25.1 µM				
Cc1cc(C(=O)NC(CN)c2nc(C)c(CO)s2)[nH]c1-c1ccc(Cl)cc1 (stereo in doubt; 28A)		5.44	5.28		22.2 µM		18 µM	
NCC(NC(=O)c1ccc(-c2ccc(Cl)c(F)c2)[nH]1)c1ncc(CO)s1 (stereo in doubt; 82A)	37.4 µM	5.96	6.03	32 µM				
COc1ccc(-c2ccc(C(=O)NC(CN)c3ncc(CO)s3)[nH]2)cc1OC (stereo not drawn)	> 50 µM	< 4.30	< 4.30	> 50 µM				

SMILES	CC50 at 72 h [1]	pIC50 [2, 7]	pIC50 [3, 8]	CC50 at 96 h [4]	CC50 [5]	pIC50 [2]	CC50 [6]	pIC50 [3]
CNCC(NC(=O)c1ccc(-c2ccc(Cl)cc2)[nH]1)c1nc(C)c(CO)s1 (stereo in doubt; 41A)	28.4 µM		5.26	27.2 µM				
Cc1nc(C(CN)NC(=O)c2ccc(-c3ccc(Cl)cc3)n2C)sc1CO (stereo in doubt; 26A)	36.7 µM	4.59	< 4.60	26.6 µM				
Cc1cc(-c2ccc(C(=O)NC(CCN)c3nc(C)c(CO)s3)[nH]2)ccc1F (stereo in doubt; 63A)	33 µM	5.24	5.74	35.8 µM				
NCC(NC(=O)c1ccc(-c2cc(F)c(Cl)c(F)c2)[nH]1)c1ncc(CO)s1 (stereo in doubt; 84B)					20.6 µM		17.4 µM	6.01
Cc1nc(C(CN)NC(=O)c2ccc(-c3ccc(F)c(F)c3)[nH]2)sc1CO (stereo in doubt; 25A)	57.3 µM	5.47	5.22	61.2 µM				
Cc1cc(-c2ccc(C(=O)NC(CCN(C)C)c3nc(C)c(CO)s3)[nH]2)ccc1F (stereo in doubt; 69B)					23.5 µM	5.32	23.5 µM	5.54
Cc1nc(C(CCN(C)C)NC(=O)c2ccc(-c3ccc(F)c(Cl)c3)[nH]2)sc1CO (stereo in doubt; 68B)					22 µM	5.74	22 µM	5.36
NCC(NC(=O)c1ccc(-c2ccc(Cl)c(F)c2)[nH]1)c1ncc(CO)s1 (stereo in doubt; 82B)					33 µM	6.24	36 µM	5.92
Cc1ccc(-c2ccc(C(=O)NC(CN)c3ncc(CO)s3)[nH]2)cc1F (stereo in doubt; 83A)	39.2 µM			35.2 µM				5.80
CNCC(NC(=O)c1ccc(-c2ccc(C)c(F)c2)[nH]1)c1nc(C)c(CO)s1 (stereo in doubt; 43A)	33.5 µM		5.96	34.4 µM				
Cc1nc(C(CN(C)C)NC(=O)c2ccc(-c3ccc(Cl)c(F)c3)[nH]2)sc1CO (stereo in doubt; 45B)						4.72		4.72
Cc1nc(C(CN)NC(=O)c2cnc(-c3ccc(Cl)cc3)[nH]2)sc1CO (stereo not drawn)	> 51 µM	< 4.29	< 4.59	> 51 µM				
CNCC(NC(=O)c1ccc(-c2ccc(Cl)c(F)c2)[nH]1)c1nc(C)c(CO)s1 (stereo in doubt; 42B)					21.3 µM		18.1 µM	5.70
CNCC(NC(=O)c1ccc(-c2ccc(Cl)c(F)c2)[nH]1)c1nc(C)c(CO)s1 (stereo in doubt; 42A)	20.6 µM	5.80	5.62	21.7 µM				
Cc1nc(C(CN(C)C)NC(=O)c2ccc(-c3ccc(Cl)c(F)c3)[nH]2)sc1CO (stereo in doubt; 45A)	> 40 µM	4.78	< 4.70	> 40 µM				
CNCC(NC(=O)c1ccc(-c2ccc(Cl)cc2)[nH]1)c1nc(C)c(CO)s1 (stereo in doubt; 41B)					31.7 µM		26.4 µM	5.51
Cc1cc(C(=O)NC(CN)c2nc(C)c(CO)s2)[nH]c1-c1ccc(Cl)cc1 (stereo in doubt; 28B)					5.2 µM		4.1 µM	5.21
CNCCC(NC(=O)c1ccc(-c2cccc(Cl)c2)[nH]1)c1nc(C)c(CO)s1 (stereo in doubt; 64A)	23 µM	5.20	5.11	25.1 µM				
Cc1nc(C(CN(C)C)NC(=O)c2ccc(-c3ccc(Cl)cc3)[nH]2)sc1CO (stereo not drawn)	> 40 µM	< 4.40	< 4.40	> 40 µM				
CNCC(NC(=O)c1ccc(-c2ccc(C)c(F)c2)[nH]1)c1ncc(CO)s1 (stereo in doubt; 87A)	22.3 µM	5.70		26.6 µM				5.36
Cc1nc(C(CN)NC(=O)c2ncc(-c3ccc(Cl)cc3)[nH]2)sc1CO (stereo in doubt; 30A)	> 51 µM	4.29	< 4.59	> 51 µM				
Cc1nc(C(CN)NC(=O)c2ccc(-c3ccc(Cl)cc3)n2C)sc1CO (stereo in doubt; 26B)					35.8 µM	4.59	32.1 µM	
Cc1cc(-c2ccc(C(=O)NC(CCN(C)C)c3nc(C)c(CO)s3)[nH]2)ccc1F (stereo in doubt; 69A)	23.7 µM		5.68	25.1 µM		5.72		
